This is an account of results in ChEMBL document CHEMBL4828720, “Macrocyclic Immunoproteasome Inhibitors as a Potential Therapy for Alzheimer's Disease” (J Med Chem, 2021).

Test [1] deals with T1, Proteasome subunit beta type-8 (Homo sapiens, UniProt P28062).
T1 sequence (P28062 whole entry): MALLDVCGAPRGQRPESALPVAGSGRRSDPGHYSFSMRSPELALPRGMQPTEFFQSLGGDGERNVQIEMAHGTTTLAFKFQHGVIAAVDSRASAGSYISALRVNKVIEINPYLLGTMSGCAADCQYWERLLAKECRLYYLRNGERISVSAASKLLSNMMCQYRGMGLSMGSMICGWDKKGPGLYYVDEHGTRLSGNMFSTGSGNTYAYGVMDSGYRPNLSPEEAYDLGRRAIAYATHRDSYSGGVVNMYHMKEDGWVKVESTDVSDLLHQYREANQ
The test is described as follows: Inhibition of human 20S proteasome LMP7 using Ac-ANW-AMC as fluorogenic substrate measured every minute for 1 hr by fluorescence assay. The essentials: (§1)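 Purified human 20S constitutive or immunoproteasome, 50 ng in 20 mM Tris-HCl, 0.5 mM EDTA, 0.035% SDS, pH 8.0. Preincubated 1 h with inhibitor at 3-10,000 nM (8 concentrations). Substrates at 100 μM: Ac-PAL-AMC (LMP2), Ac-nLPnLD-AMC (Y), Ac-ANW-AMC (LMP7). Ac-WLA-AMC (X) at 20 μM. AMC fluorescence (360/460 nm) read each minute for 1 h; 3 replicates.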

Test [2] has as its target T2, Proteasome subunit beta type-9 (Homo sapiens, UniProt P28065).
T2 sequence (P28065 whole entry): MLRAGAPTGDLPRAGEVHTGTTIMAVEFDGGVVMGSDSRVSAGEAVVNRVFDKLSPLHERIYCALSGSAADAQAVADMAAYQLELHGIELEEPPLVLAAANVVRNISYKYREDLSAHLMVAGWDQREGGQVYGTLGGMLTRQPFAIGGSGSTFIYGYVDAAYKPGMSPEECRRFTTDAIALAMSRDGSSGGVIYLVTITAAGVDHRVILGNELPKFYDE
Kind of test: Inhibition of human 20S proteasome LMP2 using Ac-PAL-AMC as fluorogenic substrate measured every minute for 1 hr by fluorescence assay. The essentials: (§2)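 Preincubated 1 h with inhibitor at 3-10,000 nM (8 concentrations). Substrates at 100 μM: Ac-PAL-AMC (LMP2), Ac-nLPnLD-AMC (Y), Ac-ANW-AMC (LMP7). Ac-WLA-AMC (X) at 20 μM. AMC fluorescence (360/460 nm) read each minute for 1 h; 3 replicates.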

A short description of test [3]: Inhibition of human 20S proteasome X using Ac-WLA-AMC as fluorogenic substrate measured every minute for 1 hr by fluorescence assay. The method in brief: as §1
Test [4] can be described thus: Inhibition of human 20S proteasome Y using Ac-nLPnLD-AMC as fluorogenic substrate measured every minute for 1 hr by fluorescence assay. The method in brief:
as §2

For test [5], the target named is T2, Proteasome subunit beta type-9. The test is described as follows: Inhibition of human 20S proteasome LMP2 activity in human RPMI-8226 cells overexpressing ABCB1 using Ac-PAL-AMC as fluorogenic substrate incubated for 72 hrs by fluorescence assay. Type of test: cell-based.
A further test is filed under the species Homo sapiens. Kind of test: Selectivity index, ratio of IC50 for inhibition of human 20S proteasome LMP2 activity in human RPMI-8226 cells overexpressing ABCB1 to IC50 for inhibition of human 20S proteasome LMP2 activity in human RPMI-8226 cells. The class given is cell-based. The essentials: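 Carfilzomib-resistant RPMI 8226/ABCB1 line, kept drug-free for two weeks, alongside parental RPMI 8226. Cells exposed to varying inhibitor concentrations for 72 h, n=3 per concentration. Lysates (5 μg protein, pH 8.0 Tris/EDTA/0.035% SDS buffer) read with 100 μM Ac-PAL-AMC at ex 360/em 460 nm every minute for 1 h. IC50 from curve fitting, mean ± SD.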

Test [6] concerns the target T2, Proteasome subunit beta type-9. The test is described as follows: Inhibition of human 20S proteasome LMP2 activity in human RPMI-8226 cells using Ac-PAL-AMC as fluorogenic substrate incubated for 72 hrs by fluorescence assay. The class given is cell-based.

On to `CC(C)C[C@H](NC(=O)[C@@H]1COCCCCCC(=O)N2CCC[C@@]2(C)C(=O)N1)C(=O)[C@@]1(C)CO1`, for which the IC50 was greater than 10000 nM in test [1], 4580 nM in test [2] and greater than 10000 nM in test [3].
As for `CC(C)C[C@H](NC(=O)[C@@H]1Cc2ccc(cc2)OCCCCCCCC(=O)N2CCC[C@H]2C(=O)N1)C(=O)[C@@]1(C)CO1`, the IC50 is 715 nM in test [4]; 1520 nM in test [1]; 129 nM in test [2]; 161 nM in test [5]; 4770 nM in test [3]; 33.9 nM in test [6]. Further, the Ratio IC50 in the test filed under Homo sapiens was 4.7.
With `C[C@]1(C(=O)[C@H](CC2CCCCC2)NC(=O)[C@@H]2COCCCCCC(=O)N3CCC[C@H]3C(=O)N2)CO1`, the IC50 was 5770 nM in test [1], 523 nM in test [2] and greater than 10000 nM in test [3].
In the case of `CC(C)C[C@H](NC(=O)[C@@H]1Cc2ccc(cc2)OCCCCCCCCC(=O)N2CCC[C@H]2C(=O)N1)C(=O)[C@@]1(C)CO1`, the concentration for half-maximal inhibition (IC50) in test [4] was 414 nM; in test [1], 342 nM; in test [2], 414 nM; in test [3], 5000 nM.
Turning to `C[C@]1(C(=O)[C@H](CC2CCCCC2)NC(=O)[C@@H]2Cc3ccc(cc3)OCCCCCCCC(=O)N3CCC[C@H]3C(=O)N2)CO1`, the concentration for half-maximal inhibition (IC50) in test [1] was 2690 nM; in test [2], 168 nM; in test [3], 5000 nM.
In test [3], `CC(C)C[C@H](NC(=O)[C@H](Cc1ccccc1)NC(=O)[C@@H]1CCCN1C(=O)CNC(=O)c1cnccn1)C(=O)[C@@]1(C)CO1` showed a concentration for half-maximal inhibition (IC50) greater than 10000 nM.
Take `CC(C)C[C@H](NC(=O)[C@@H]1COCCCCCC(=O)N2CC(F)(F)C[C@H]2C(=O)N1)C(=O)[C@@]1(C)CO1`: the IC50 in test [1] was greater than 10000 nM; in test [2] it was 238 nM; in test [3], greater than 10000 nM.
`CC(C)C[C@H](NC(=O)[C@@H]1COCCCCCC(=O)NCC(=O)N2CCC[C@H]2C(=O)N1)C(=O)[C@@]1(C)CO1`: the half-inhibitory concentration (IC50) in test [1] is greater than 10000 nM; in test [2], 69.4 nM; in test [5], greater than 10000 nM; in test [3] it was greater than 10000 nM; in test [6] it was greater than 10000 nM.
Turning to `CC(C)C[C@H](NC(=O)[C@@H]1COCCCCCC(=O)N2CC[C@H]2C(=O)N1)C(=O)[C@@]1(C)CO1`, the IC50 in test [1] is greater than 10000 nM; in test [2], 261 nM; in test [3] it was greater than 10000 nM.
As to `CC(C)C[C@H](NC(=O)[C@@H]1COCCCCCCC(=O)NCC(=O)N2CCC[C@H]2C(=O)N1)C(=O)[C@@]1(C)CO1`, the IC50 in test [1] is greater than 10000 nM; in test [2], 65.6 nM; in test [5], greater than 10000 nM; in test [3], greater than 10000 nM; in test [6] it was greater than 10000 nM.
For the compound `CC(C)C[C@H](NC(=O)[C@@H]1COCCCCCC(=O)N2C[C@H](F)C[C@H]2C(=O)N1)C(=O)[C@@]1(C)CO1`, the IC50 is greater than 10000 nM in test [4], greater than 10000 nM in test [1], 2130 nM in test [2] and greater than 10000 nM in test [3].
As to `CC(C)C[C@H](NC(=O)[C@@H]1COCCCCCC(=O)N2CCC[C@H]2C(=O)N1)C(=O)[C@@]1(C)CO1`, the half-maximal inhibitory concentration (IC50) in test [4] is 1500 nM; in test [1] it was greater than 10000 nM; in test [2], 413 nM; in test [5] it was 147 nM; in test [3], 1080 nM; in test [6], 35.8 nM. For the same compound, in the test listed under Homo sapiens, the Ratio IC50 came out at 4.1.
For the compound `CC(C)C[C@H](NC(=O)[C@@H]1Cc2ccc(cc2)OCCCCCCC(=O)N2CCC[C@H]2C(=O)N1)C(=O)[C@@]1(C)CO1`, the IC50 in test [1] is greater than 10000 nM; in test [2] it was 423 nM; in test [3], greater than 10000 nM.
As to `C[C@]1(C(=O)[C@H](Cc2ccccc2)NC(=O)[C@@H]2COCCCCCC(=O)N3CCC[C@H]3C(=O)N2)CO1`, the IC50 in test [1] was greater than 10000 nM; in test [2], 251 nM; in test [3], greater than 10000 nM.
Take `CC(C)C[C@H](NC(=O)[C@@H]1COCCCCCCCC(=O)N2CCC[C@H]2C(=O)N1)C(=O)[C@@]1(C)CO1`: the IC50 in test [1] was greater than 10000 nM; in test [2], 158 nM; in test [3], greater than 10000 nM.
On to `CC(C)C[C@H](NC(=O)[C@@H]1COCCCCCCC(=O)N2CCC[C@H]2C(=O)N1)C(=O)[C@@]1(C)CO1`, for which the IC50 in test [1] was greater than 10000 nM; in test [2] it was 563 nM; in test [3] it was 4640 nM.
For `CC(C)C[C@H](NC(=O)[C@@H]1COCCCCCC(=O)N2CCCC[C@H]2C(=O)N1)C(=O)[C@@]1(C)CO1`, in that order: greater than 10000 nM, 1240 nM and greater than 10000 nM.
In test [3], `CC(=O)NCC(=O)N1CCC[C@H]1C(=O)N[C@@H](Cc1ccccc1)C(=O)N[C@@H](CC(C)C)C(=O)[C@@]1(C)CO1` returned an IC50 greater than 10000 nM.

As a reminder, the IC50 is the midpoint of a concentration-inhibition curve.
